In ChEMBL document CHEMBL5724801, “EUbOPEN Chemogenomics Library - Multiplex” (2024):
Several values for one entry are separate records, joined by “and”; a condition that tells them apart may be missing. Equal values may be shown once.

What was measured:
[1] = system: HEK-293T; assay: Multiplex assay against HEK293T; type: toxicity, cell-based; conditions: human
Summary of the method: (§1)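 Phenotypes for tubulin, mitochondrial mass and membrane permeability are expressed as per cents of healthy-nucleus cells. Cells were stained live at seeding with Hoechst33342, BioTracker Green Microtubule Cytoskeleton Dye, MitoTracker Red and Annexin V Alexa Fluor 680, then imaged after compound addition on a CQ1 microscope at 37°C and 5% CO2. Machine-learning gating in CellPathfinder separated Hoechst high-intensity objects from normal cells, divided normal cells by nuclear state (healthy, pyknosed, fragmented) and divided pyknosed cells into mitotic or apoptotic.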

[2] = system: U2OS; assay: Multiplex assay against U2OS; type: toxicity, cell-based; conditions: human; summary of the method: as §1
[3] = 24 h, 10 µM, compound concentration 10 uM
[4] = 48 h, 1 µM, compound concentration 1 uM
[5] = 48 h, 10 µM, compound concentration 10 uM
[6] = 12 h, 1 µM, compound concentration 1 uM
[7] = 12 h, 10 µM, compound concentration 10 uM
[8] = 24 h, 1 µM, compound concentration 1 uM

## CC(C)Oc1ccc(F)c(-c2cnc(N)c(C(=O)Nc3cnccc3N3CCC[C@@H](C(=O)O)C3)n2)c1
[1]; [3]
  Population Apoptotic (%): 20.45% and 46.61%
  Population Fragmented Nuclei (%): 3.49% and 7.1%
  Population Healthy Nuclei (%): 62.4% and 28.42%
  Population Hoechst High Intensity Objects (%): 0.77% and 0%
  Population Membrane Permeable-Phenotype (%): 1.86% and 0%
  Population Mitochondria Different-Phenotype (%): 33.54% and 11.54%
  Population Mitotic Cells (%): 79.55% and 53.39%
  Population Normal (%): 99.23% and 100%
  Population Pyknosed Nuclei (%): 34.11% and 64.48%
  Total Cell Count: 260 and 183
[1]; [4]
  Population Apoptotic (%): 8.84% and 23.26%
  Population Fragmented Nuclei (%): 3.08% and 2.66%
  Population Healthy Nuclei (%): 77.03% and 51.6%
  Population Hoechst High Intensity Objects (%): 0.22% and 0%
  Population Membrane Permeable-Phenotype (%): 3.42% and 2.06%
  Population Mitochondria Different-Phenotype (%): 29.39% and 26.8%
  Population Mitotic Cells (%): 91.16% and 76.74%
  Population Normal (%): 99.78% and 100%
  Population Pyknosed Nuclei (%): 19.89% and 45.74%
[1]; [5]
  Population Apoptotic (%): 31.37% and 50.7%
  Population Fragmented Nuclei (%): 10.59% and 8.51%
  Population Healthy Nuclei (%): 74.41% and 53.72%
  Population Hoechst High Intensity Objects (%): 0.29% and 0.53%
  Population Membrane Permeable-Phenotype (%): 7.11% and 0.99%
  Population Mitochondria Different-Phenotype (%): 69.96% and 27.72%
  Population Mitotic Cells (%): 68.63% and 49.3%
  Population Normal (%): 99.71% and 99.47%
  Population Pyknosed Nuclei (%): 15% and 37.77%
  Population Tubulin-Different-Phenotype (%): 27.67% and 73.27%
  Total Cell Count: 341 and 189
[2]; [6]
  Population Apoptotic (%): 45.71% and 37.5%
  Population Fragmented Nuclei (%): 1.25% and 5.73%
  Population Healthy Nuclei (%): 90.02% and 84.08%
  Population Hoechst High Intensity Objects (%): 0%
  Population Membrane Permeable-Phenotype (%): 0.28% and 7.58%
  Population Mitochondria Different-Phenotype (%): 0% and 6.82%
  Population Mitotic Cells (%): 54.29% and 62.5%
  Population Normal (%): 100%
  Population Pyknosed Nuclei (%): 8.73% and 10.19%
  Population Tubulin-Different-Phenotype (%): 0.28% and 0%
  Total Cell Count: 401 and 157
[2]; [7]
  Population Apoptotic (%): 73.33% and 43.75%
  Population Fragmented Nuclei (%): 9.57% and 11.05%
  Population Healthy Nuclei (%): 83.25% and 79.65%
  Population Hoechst High Intensity Objects (%): 0%
  Population Membrane Permeable-Phenotype (%): 8.33% and 15.33%
  Population Mitotic Cells (%): 26.67% and 56.25%
  Population Normal (%): 100%
  Population Pyknosed Nuclei (%): 7.18% and 9.3%
  Population Tubulin-Different-Phenotype (%): 4.02% and 3.65%
  Total Cell Count: 418 and 172
[2]; [8]
  Population Apoptotic (%): 38.6% and 34.38%
  Population Fragmented Nuclei (%): 1.54% and 3.88%
  Population Healthy Nuclei (%): 87.45% and 80.58%
  Population Hoechst High Intensity Objects (%): 0%
  Population Membrane Permeable-Phenotype (%): 0.66% and 4.22%
  Population Mitochondria Different-Phenotype (%): 0% and 3.61%
  Population Mitotic Cells (%): 61.4% and 65.62%
  Population Normal (%): 100%
  Population Pyknosed Nuclei (%): 11% and 15.53%
  Population Tubulin-Different-Phenotype (%): 1.1% and 0%
  Total Cell Count: 518 and 206
[2]; [3]
  Population Apoptotic (%): 49.3% and 65.52%
  Population Fragmented Nuclei (%): 11.73% and 11.05%
  Population Healthy Nuclei (%): 74.16% and 73.68%
  Population Hoechst High Intensity Objects (%): 0%
  Population Mitotic Cells (%): 50.7% and 34.48%
  Population Normal (%): 100%
  Population Pyknosed Nuclei (%): 14.12% and 15.26%
  Population Tubulin-Different-Phenotype (%): 6.97% and 2.14%
  Total Cell Count: 503 and 190
[2]; [4]
  Population Apoptotic (%): 39.13% and 30.56%
  Population Fragmented Nuclei (%): 2.98% and 4.32%
  Population Healthy Nuclei (%): 86.85% and 84.57%
  Population Hoechst High Intensity Objects (%): 0% and 0.31%
  Population Membrane Permeable-Phenotype (%): 2.04% and 2.92%
  Population Mitochondria Different-Phenotype (%): 0% and 2.55%
  Population Mitotic Cells (%): 60.87% and 69.44%
  Population Normal (%): 100% and 99.69%
  Population Pyknosed Nuclei (%): 10.17% and 11.11%
  Population Tubulin-Different-Phenotype (%): 1.65% and 1.82%
  Total Cell Count: 905 and 325
[2]; [5]
  Population Apoptotic (%): 62.73% and 80.56%
  Population Fragmented Nuclei (%): 8.71% and 11.34%
  Population Healthy Nuclei (%): 63.24% and 58.4%
  Population Hoechst High Intensity Objects (%): 0%
  Population Membrane Permeable-Phenotype (%): 2.48% and 6.47%
  Population Mitotic Cells (%): 37.27% and 19.44%
  Population Normal (%): 100%
  Population Pyknosed Nuclei (%): 28.05% and 30.25%
  Population Tubulin-Different-Phenotype (%): 16.25% and 8.63%
  Total Cell Count: 574 and 238
